pIC50: −log10 of the molar value. ≈ marks a conversion by molar mass, not a printed value.
Tests used:
[1] = system: Pichia kudriavzevii; assay: Antifungal activity against Candida krusei ATCC 6258 after 48 hrs by microdilution method; type: functional; conditions: ATCC 6258, 48 h
Method in brief: (§1)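 Yeasts held on Sabouraud dextrose agar. MIC by NCCLS M27-A broth microdilution in RPMI 1640 with L-glutamine, buffered with 0.165 M MOPS to pH 7.0. Compounds in DMSO (≤2% final), twofold dilutions 500–0.48. Final inoculum 5 × 10³ ± 0.2 cfu mL⁻¹. Incubated at 35 °C; absorbance at 540 nm read at 24 and 48 h. MIC is 80% growth inhibition versus control; run twice in duplicate.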

[2] = system: Candida parapsilosis; assay: Antifungal activity against Candida parapsilosis ATCC 22019 after 24 hrs by microdilution method; type: functional; conditions: Lodderomyces parapsilosis, ATCC 22019, 24 h; method in brief: as §1
[3] = system: Aspergillus fumigatus; assay: Antifungal activity against Aspergillus fumigatus 231 after 24 hrs by microdilution method; type: functional; conditions: Aspergillus fumigatus, 231, 24 h
Method in brief: (§2)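 Filamentous strains held on Sabouraud dextrose agar. NCCLS M27-A broth microdilution in RPMI 1640 with L-glutamine and 0.165 M MOPS, pH 7.0. DMSO diluent ≤2% final; twofold dilutions 500–0.48. Inoculum 5 × 10³ ± 0.2 cfu mL⁻¹ final.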

[4] = system: Candida albicans; assay: Antifungal activity against Candida albicans ATCC 44859 after 24 hrs by microdilution method; type: functional; conditions: ATCC 44859, 24 h; method in brief: as §1
[5] = system: Lichtheimia corymbifera; assay: Antifungal activity against Absidia corymbifera 272 after 48 hrs by microdilution method; type: functional; conditions: Lichtheimia corymbifera, 272, 48 h; method in brief: as §2
[6] = system: CCRF-CEM; assay: Cytostatic activity against human CCRF-CEM cells after 72 hrs by XTT assay; type: functional, cell-based; conditions: Homo sapiens, CCRF-CEM, 72 h; read-out: IC50
Method in brief: (§3)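 Leukemia cells (L1210 ATCC CCL 219, CCRF-CEM ATCC CCL 119, HL-60 ATCC CCL 240) grown in 24-well plates in RPMI 1640 with fetal calf serum. Growth assessed 72 h after drug addition. Viability measured by XTT spectrophotometric assay; potency given as IC50.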

[7] = system: Trichosporon beigelii; assay: Antifungal activity against Trichosporon beigelii 1188 after 48 hrs by microdilution method; type: functional; conditions: Trichosporon beigelii, 1188, 48 h; method in brief: as §1
[8] = system: Nakaseomyces glabratus; assay: Antifungal activity against Candida glabrata 20/I after 48 hrs by microdilution method; type: functional; method in brief: as §1
[9] = system: Candida parapsilosis; assay: Antifungal activity against Candida parapsilosis ATCC 22019 after 48 hrs by microdilution method; type: functional; conditions: Lodderomyces parapsilosis, ATCC 22019, 48 h; method in brief: as §1
[10] = system: Pichia kudriavzevii; assay: Antifungal activity against Candida krusei ATCC 6258 after 24 hrs by microdilution method; type: functional; conditions: ATCC 6258, 24 h; method in brief: as §1
[11] = system: Clavispora lusitaniae; assay: Antifungal activity against Candida lusitaniae 2446/I after 24 hrs by microdilution method; type: functional; method in brief: as §1
[12] = system: Pichia kudriavzevii; assay: Antifungal activity against Candida krusei E28 after 24 hrs by microdilution method; type: functional; conditions: E28, 24 h; method in brief: as §1
[13] = system: Nakaseomyces glabratus; assay: Antifungal activity against Candida glabrata 20/I after 24 hrs by microdilution method; type: functional; method in brief: as §1
[14] = system: Trichosporon beigelii; assay: Antifungal activity against Trichosporon beigelii 1188 after 24 hrs by microdilution method; type: functional; conditions: Trichosporon beigelii, 1188, 24 h; method in brief: as §1
[15] = system: Trichophyton mentagrophytes; assay: Antifungal activity against Trichophyton mentagrophytes 445 after 120 hrs by microdilution method; type: functional; conditions: Trichophyton mentagrophytes, 445, 120 h
Method in brief: (§4)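 Dermatophyte held on Sabouraud dextrose agar. M27-A microdilution in MOPS-buffered (0.165 M, pH 7.0) RPMI 1640 with L-glutamine. DMSO ≤2% final; twofold dilutions 500–0.48. Inoculum 5 × 10³ ± 0.2 cfu mL⁻¹ final. Incubated at 35 °C; MIC read visually at 72 and 120 h as 80% inhibition of control growth; determined twice in duplicate.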

[16] = system: Clavispora lusitaniae; assay: Antifungal activity against Candida lusitaniae 2446/I after 48 hrs by microdilution method; type: functional; method in brief: as §1
[17] = system: Candida tropicalis; assay: Antifungal activity against Candida tropicalis 156 after 24 hrs by microdilution method; type: functional; conditions: Candida tropicalis, 156, 24 h; method in brief: as §1
[18] = system: Candida tropicalis; assay: Antifungal activity against Candida tropicalis 156 after 48 hrs by microdilution method; type: functional; conditions: Candida tropicalis, 156, 48 h; method in brief: as §1
[19] = system: Candida albicans; assay: Antifungal activity against Candida albicans ATCC 44859 after 48 hrs by microdilution method; type: functional; conditions: ATCC 44859, 48 h; method in brief: as §1
[20] = system: Aspergillus fumigatus; assay: Antifungal activity against Aspergillus fumigatus 231 after 48 hrs by microdilution method; type: functional; conditions: Aspergillus fumigatus, 231, 48 h; method in brief: as §2
[21] = system: Candida albicans; assay: Antifungal activity against Candida albicans ATCC 90028 after 48 hrs by microdilution method; type: functional; conditions: ATCC 90028, 48 h; method in brief: as §1
[22] = system: HeLa S3; assay: Cytostatic activity against human HeLaS3 cells after 48 hrs by XTT assay; conditions: Homo sapiens, HeLa S3, 48 h; read-out: IC50
[23] = system: Trichophyton mentagrophytes; assay: Antifungal activity against Trichophyton mentagrophytes 445 after 72 hrs by microdilution method; type: functional; conditions: Trichophyton mentagrophytes, 445, 72 h; method in brief: as §4
[24] = system: HL-60; assay: Cytostatic activity against human HL60 cells after 72 hrs by XTT assay; type: functional, cell-based; conditions: Homo sapiens, HL-60, 72 h; read-out: IC50; method in brief: as §3
[25] = system: Pichia kudriavzevii; assay: Antifungal activity against Candida krusei E28 after 48 hrs by microdilution method; type: functional; conditions: E28, 48 h; method in brief: as §1
[26] = system: Lichtheimia corymbifera; assay: Antifungal activity against Absidia corymbifera 272 after 24 hrs by microdilution method; type: functional; conditions: Lichtheimia corymbifera, 272, 24 h; method in brief: as §2
[27] = system: Candida albicans; assay: Antifungal activity against Candida albicans ATCC 90028 after 24 hrs by microdilution method; type: functional; conditions: ATCC 90028, 24 h; method in brief: as §1

Row | MIC80 [1] [µM] | MIC80 [2] [µM] | MIC80 [3] [µM] | MIC80 [4] [µM] | MIC80 [5] [µM] | MIC80 [7] [µM] | MIC80 [8] [µM] | MIC80 [9] [µM] | MIC80 [10] [µM] | MIC80 [11] [µM] | MIC80 [12] [µM] | MIC80 [13] [µM] | MIC80 [14] [µM] | MIC80 [15] [µM] | MIC80 [16] [µM] | MIC80 [17] [µM] | MIC80 [18] [µM] | MIC80 [19] [µM] | MIC80 [20] [µM] | MIC80 [21] [µM] | SMILES | other results
1 | 15.6 (≈ 6.3 µg/mL) | 15.6 (≈ 6.3 µg/mL) | 3.9 (≈ 1.57 µg/mL) | 0.48 (≈ 0.194 µg/mL) | 125 (≈ 50.4 µg/mL) | 15.6 (≈ 6.3 µg/mL) | 3.9 (≈ 1.57 µg/mL) | 15.6 (≈ 6.3 µg/mL) | 15.6 (≈ 6.3 µg/mL) | 7.81 (≈ 3.15 µg/mL) | 15.6 (≈ 6.3 µg/mL) | 3.9 (≈ 1.57 µg/mL) | 7.81 (≈ 3.15 µg/mL) | 3.9 (≈ 1.57 µg/mL) | 15.6 (≈ 6.3 µg/mL) | 15.6 (≈ 6.3 µg/mL) | 15.6 (≈ 6.3 µg/mL) | 1.95 (≈ 0.786 µg/mL) | 7.81 (≈ 3.15 µg/mL) | 7.81 (≈ 3.15 µg/mL) | COC(=O)c1ccc(OCC2C=C(c3ccc(Br)cc3)C(=O)O2)cc1 (stereo unspecified) | pIC50 [6]: 5.90; pIC50 [22]: 5.35; MIC80 [23]: 3.9 µM (≈ 1.57 µg/mL); pIC50 [24]: 5.39; MIC80 [25]: 15.6 µM (≈ 6.3 µg/mL); MIC80 [26]: 62.5 µM (≈ 25.2 µg/mL); MIC80 [27]: 3.9 µM (≈ 1.57 µg/mL)
2 | 15.6 (≈ 5.86 µg/mL) | 7.81 (≈ 2.93 µg/mL) | 3.9 (≈ 1.46 µg/mL) | 0.97 (≈ 0.364 µg/mL) | 62.5 (≈ 23.5 µg/mL) | 15.6 (≈ 5.86 µg/mL) | 1.95 (≈ 0.732 µg/mL) | 15.6 (≈ 5.86 µg/mL) | 7.81 (≈ 2.93 µg/mL) | 3.9 (≈ 1.46 µg/mL) | 7.81 (≈ 2.93 µg/mL) | 0.97 (≈ 0.364 µg/mL) | 7.81 (≈ 2.93 µg/mL) | 1.95 (≈ 0.732 µg/mL) | 7.81 (≈ 2.93 µg/mL) | 7.81 (≈ 2.93 µg/mL) | 7.81 (≈ 2.93 µg/mL) | 1.95 (≈ 0.732 µg/mL) | 7.81 (≈ 2.93 µg/mL) | 7.81 (≈ 2.93 µg/mL) | COc1ccc(OCC2C=C(c3ccc(Br)cc3)C(=O)O2)cc1 (stereo unspecified) | MIC80 [23]: 1.95 µM (≈ 0.732 µg/mL); MIC80 [25]: 15.6 µM (≈ 5.86 µg/mL); MIC80 [26]: 31.2 µM (≈ 11.7 µg/mL); MIC80 [27]: 1.95 µM (≈ 0.732 µg/mL)

— ChEMBL document CHEMBL1157589, “Antifungal 3,5-disubstituted furanones: From 5-acyloxymethyl to 5-alkylidene derivatives” (Bioorg Med Chem, 2010)
